A selection: hits, their analogues and other compounds. The true share with any hit is near 3.8%.
MC4R antag cAMP = MC4R antagonists of cAMP signaling, primary screen, cell-based, TR-FRET, antagonist arm of biased-ligand search. MC4R-expressing cells, MTII-stimulated cAMP, LANCE TR-FRET. inhibition, % at 6.5 µM. 360,000 tested, 0.48% active. AID 540295, 2011;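 active = inhibition above its plate's cutoff, the mean of tested wells on that plate plus 3 SD, cut at about 29% in these data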;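 note: 0% = Melanotan II alone and 100% = Melanotan II plus saturating MCL0020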
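system = U2OS cells with stable human MC4R expression | also added = Melanotan II challenge after compound preincubation | dosing = one concentration, 6.5 µM nominal | incubation = compound 30 min, challenge 1 h, detection 1 h | measured by = TR-FRET with Eu-cAMP and labeled anti-cAMP, 671 nm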
ANO1 block = TMEM16A chloride channel inhibitors, primary screen, cell-based, HTS; Anoctamin-1 (Mus musculus), Q8BHY3; HEK293 TMEM16A/YFP iodide influx fluorescence, ionomycin; normalized B-score (activity score, 25-100; higher = stronger inhibition) at 10 µM; 310,000 tested, 1.2% active;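 active = ratio plate-corrected score three or more library SD toward inhibition, starting fluorescence score within five deviations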;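 note: score derived from kinetic fluorescence span divided by baseline fluorescence per well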
MC4R ag barr = MC4R agonists recruiting beta-arrestin, primary screen, cell-based, luminescence, agonist arm of biased-ligand search. Melanocortin receptor 4 (Homo sapiens), P32245. U2OS MC4R beta-arrestin complementation; percent of melanotan II response, DMSO zero. activation, % at 8.9 µM. 360,000 tested, 0.98% active. AID 540308, 2011;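 active = activation above a per-plate cutoff, the mean activation of sample wells on that plate plus 3 SD, cut at about 8% in these data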
CSC inhib = cancer stem cell viability inhibitors, primary screen, luminescence. cancer stem cell-like cells viability. inhibition, % at 7.5 µM. 300,000 tested, 1.1% active. AID 2717, 2010; in the data active = inhibition above about 75%; tested in HMLE shEcad cells
ANO1 activ = TMEM16A chloride channel activators or potentiators, primary screen, cell-based, HTS | Anoctamin-1 (Mus musculus), Q8BHY3 | HEK293 TMEM16A/YFP-H148Q/I152L, iodide quench fluorescence; stronger effect = lower value | B-score at 10 µM | 340,000 tested, 0.3% active | AID 623877, 2012;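 active = fluorescence-ratio B-score plate-corrected deviation score at least 3 library SD below zero, with starting fluorescence score within 5 deviations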;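 note: channel opened by trigger with iodide after compound preincubation; score built on the fluorescence ratio of max minus min over baseline; more negative score means more quench and so TMEM16A activation or potentiation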
Beta apoptosis = inhibitors of cytokine-induced beta cell apoptosis, primary screen, luminescence | INS-1E cytokine-induced death, ATP luminescence, 48 h; percent of positive-control rescue, neutral wells zero | protection from apoptosis, % (test concentration not listed) | 300,000 tested, 0.8% active;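 active = Every replicate reaches about 75%, or at least half do and their mean reaches it too, limit read from the data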;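 note: 0% = cytokine-treated negative control wells and 100% = positive control rescue; higher means more ATP so stronger rescue from cytokine killing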
An asterisk follows results filed as active; i = inactive; . = no result shown.

SMILES | MC4R antag cAMP | ANO1 block | MC4R ag barr | CSC inhib | ANO1 activ | Beta apoptosis
O=C(OCc1ccc([N+](=O)[O-])cc1)c1cnc(Cl)c(Cl)c1 | 12 | i | -2 | 2 | i | .
COc1ccc(CC(N)c2csc(NC(=O)c3cccs3)n2)cc1 (stereo unspecified) | -8 | . | -1 | . | . | .
Cc1noc(C)c1NC(=O)N(C)C[C@H]1Oc2c(NC(=O)C3CC3)cccc2C(=O)N([C@H](C)CO)C[C@@H]1C | -1 | . | -1 | -11 | i | 0
COc1ccc(NC(=O)CON=CC(=O)Nc2ccc(C)cc2)c(OC)c1 | 2 | . | -1 | -13 | i | 0
O=C(COC(=O)c1n[nH]c2ccccc12)Nc1ccc(Cl)cc1[N+](=O)[O-] | -10 | i | 9.1* | 6 | i | -6
O=C(NCc1ccccc1Br)c1cccc2c1C(=O)c1ccc(N3CCOCC3)cc1S2(=O)=O | . | . | . | 28 | . | 87*
COc1ccc(/C=N/NC(=S)Nc2ccccc2[N+](=O)[O-])cc1O | -19 | i | -3 | 89* | i | -2
C=CCc1cccc(/C=N/NC(=O)CCC(=O)Nc2ccc(F)cc2)c1O | 16 | i | 1 | 22 | i | 93*
CCCCOC(=O)Nc1ccc(S(=O)(=O)Nc2ccc([N+](=O)[O-])cc2)cc1 | 20 | i | 0 | 6 | i | 11
CC1CCCC2(C1)NC(=S)N(c1ccccc1)N2 (stereo unspecified) | 9 | i | -4 | 8 | i | 3
Oc1cc(CNC2CCCCC2)c(O)cc1CNC1CCCCC1 | 2 | . | -1 | . | i | .
C=CC[n+]1c(-c2ccc(OC)cc2)csc1NNC(=O)Nc1ccccc1 | 7 | 100* | 1 | . | i | .
O=C(CSc1nc2nc(-c3cccs3)cc(C(F)(F)F)c2c(=O)[nH]1)Nc1c(F)c(F)c(F)c(F)c1F | 1 | 100* | -2 | 88* | i | 14
CC1=NN(c2ccccc2)C(=O)/C1=C/c1ccc(Cl)cc1 | 0 | 25* | -1 | -1 | i | -9
C[C@H](CO)N1C[C@H](C)[C@@H](CN(C)S(=O)(=O)c2cn(C)cn2)Oc2c(NC(=O)Nc3ccc4c(c3)OCO4)cccc2C1=O | 1 | . | -2 | -18 | i | 1
O=C(NCCCOc1ccc([N+](=O)[O-])cc1Cl)OCc1ccccc1 | -5 | . | -2 | . | i | .
Cc1ccc(S(=O)(=O)N(C)CC(=O)O/N=C(\N)c2cccc(Br)c2)cc1 | 3 | i | 2 | 25 | -14* | 4
O=C(Nc1ncc([N+](=O)[O-])s1)c1ccc2c(c1)OCO2 | -1 | 100* | 0 | 50 | i | 60
CN1CCC2CC1c1cc(-c3ccc(C(F)(F)F)cc3)ccc12 (stereo unspecified) | 6 | . | 0 | . | . | .
CC[C@@H](C(=O)[C@@H](C)[C@@H](O)[C@H](C)[C@@H]1O[C@@H]([C@@H](CC)C(=O)O)CC[C@@H]1C)[C@H]1O[C@]2(C=C[C@@H](O)[C@]3(CC[C@@](C)([C@H]4CC[C@](O)(CC)[C@H](C)O4)O3)O2)[C@H](C)C[C@@H]1C | 10 | . | 36* | . | i | .
Clc1cc(Cl)cc(Nc2ncnc(-n3cccc3)n2)c1 | 11 | i | 9.0* | 2 | i | 13
C=CC[n+]1c(-c2ccc(C)cc2)csc1Nc1ccc(NC(C)=O)cc1 | 16 | . | 5 | . | i | .
COc1ccc(/C=C2/C(=O)N(Cc3ccccc3)N=C2C)cc1 | -11 | i | 0 | -9 | i | -1
O=[N+]([O-])c1cccc2ccc(/C=C/c3ccc(Cl)cc3)nc12 | 3 | i | -2 | 66 | i | 4
COc1ccc(NC(=O)c2cccs2)cc1 | 13 | i | 0 | 11 | i | 5
SMILES | MC4R antag cAMP | ANO1 block | MC4R ag barr | CSC inhib | ANO1 activ | Beta apoptosis
Cc1cc2oc(=O)c(CC(=O)NCCCN(C)C)c(C)c2c2occ(C(C)(C)C)c12 | . | i | . | 91* | . | 8
C=CCC[C@H](Cc1ccc(F)cc1)C(=O)O[C@H](CNC(=O)[C@@H](CC=C)CC(=O)N(CCO)Cc1ccccc1)c1ccccc1 | 28 | . | 1 | 97* | . | 17
CC1CCN(c2ccc3c(c2)S(=O)(=O)c2cccc(C(=O)O)c2C3=O)CC1 | 3 | . | -2 | . | i | -7
Cc1ccc(NC(=O)c2cc(S(=O)(=O)NCCC3=CCCCC3)ccc2F)cc1F | 12 | i | -1 | 13 | i | 107*
COc1ccc(-c2cc3cccc(OC)c3oc2=O)cc1 | -4 | i | -1 | 5 | i | 0
Cc1ccccc1OCC(=O)OCC(=O)NC1CCCC1 | 0 | . | 0 | . | . | .
COc1cccc(NC(=O)COC(=O)/C=C/c2c(C)nn(-c3ccccc3)c2C)c1 | -4 | . | -1 | . | i | -2
O=C(CCl)N=c1sccn1Cc1ccc(Cl)cc1Cl | 21 | i | 12* | 0 | i | 69
COc1ccc2c(c1)OC(c1ccccc1)(C(F)(F)F)NC2=O (stereo unspecified) | 8 | i | -2 | -8 | i | -9
O=C(Nc1cc(S(=O)(=O)Nc2ccc(Cl)cc2)ccc1N1CCCCC1)c1ccc(F)cc1Cl | 1 | i | -1 | 77* | i | 9
Nc1c(C(=O)CSc2nccn2-c2cccc(F)c2)c(=O)[nH]c(=O)n1C1CC1 | 5 | . | -1 | -13 | i | -4
COc1cc(C(=O)N[C@H](C(=O)NC(C)C23CC4CC(CC(C4)C2)C3)C(C)C)cc(OC)c1OC (stereo partly specified) | -2 | 100* | 0 | -1 | i | .
O=C(Cc1ccccc1F)Nc1cc(Cl)ccc1N1CCCC1 | -4 | i | 3 | 14 | i | -4
O=C(Nc1cccc(C(F)(F)F)c1)N1CCC(c2nc(-c3ccc(F)cc3)no2)CC1 | 6 | 25* | 4 | 28 | i | 30
Cc1sc2ncnc(N3CCN(CCOc4ccc(Cl)cc4)CC3)c2c1C | -8 | 100* | 5 | 83* | i | 103*

Compound activity from PubChem BioAssay.
